Hits are enriched below; roughly 2% of the tested compounds scored in any of these assays.
NS3 helicase inh: HCV NS3 helicase inhibition | NS3 helicase DNA unwinding, Cy5 molecular beacon fluorescence | inhibition, % at 10.9 µM | actives 0.56% (n = 290,000);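 active = inhibition above the mean of all tested compounds plus 3 SD, set per campaign, cut at about 35% in these data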
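Test system: hepatitis C virus NS3 helicase domain fragment enzyme. Also added: annealed dual-labelled DNA beacon duplex, ATP-started. Timing: 60 min unwinding reaction at 25 °C after ATP addition. Technique: Cy5 fluorescence. Measure: % inhibition of unwinding.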
ZTA counter: ZTA (EBV) inhibition in EBNA-1 counter-screen; ZTA-DNA binding, fluorescence polarization; actives 0.15% (n = 320,000); P03206; inhibition, % at 11 µM; in the data active = inhibition above about 33%
Target sequence (P03206 whole entry, looked up): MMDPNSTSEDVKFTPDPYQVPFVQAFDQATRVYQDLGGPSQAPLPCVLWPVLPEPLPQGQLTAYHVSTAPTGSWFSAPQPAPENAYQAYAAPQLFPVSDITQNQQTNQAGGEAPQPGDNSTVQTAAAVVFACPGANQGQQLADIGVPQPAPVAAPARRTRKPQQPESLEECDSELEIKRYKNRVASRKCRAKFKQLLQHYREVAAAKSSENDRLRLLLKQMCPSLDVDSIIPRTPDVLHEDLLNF
GPR7 antagonist: human neuropeptides B/W receptor 1 antagonism. P48145. GPR7-expressing cells, fluorescence antagonist assay. AID 1861. actives 1.1% (n = 290,000). inhibition, % at 4.4 µM; in the data active = inhibition above about 16%, passing the limit was not always enough;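 also: cells stimulated with the agonist NPW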
Target sequence (P48145 whole entry, looked up): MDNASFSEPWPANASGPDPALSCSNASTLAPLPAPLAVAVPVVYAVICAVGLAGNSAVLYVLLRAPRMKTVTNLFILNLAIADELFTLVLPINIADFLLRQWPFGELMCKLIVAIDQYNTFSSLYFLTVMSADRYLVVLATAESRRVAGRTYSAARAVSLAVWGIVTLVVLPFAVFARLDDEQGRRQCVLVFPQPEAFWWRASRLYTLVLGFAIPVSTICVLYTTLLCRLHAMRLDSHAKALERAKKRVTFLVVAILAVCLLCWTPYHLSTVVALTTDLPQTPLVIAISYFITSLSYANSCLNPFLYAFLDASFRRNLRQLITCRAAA
EBNA-1 inhibitor: blocks EBNA-1 binding to DNA | EBNA-1 DNA binding, fluorescence polarization | inhibition, % at 14.8 µM | actives 0.34% (n = 300,000) | AID 1950; in the data active = inhibition above about 28%
DNA FID counter: fluorescent intercalator displacement, NS3 helicase counter-screen; AID 1845; DNA fluorescent intercalator displacement, fluorescence; inhibition, % at 7.9 µM; actives 0.17% (n = 290,000); in the data active = inhibition above about 37%;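 also: higher means more ethidium bromide displaced from hairpin DNA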
GPR7 antag conf: confirmation of human GPR7 antagonists; actives 52% (n = 2,400); inhibition, % at 4.4 µM; GPR7-expressing cells, calcium fluorescence antagonist mode; shares compounds with GPR7 antagonist; in the data active = inhibition above about 24%;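 also: stimulated with the GPR7 agonist NPW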
MCHR1 antag: counter-screen for GPR7 antagonists: antagonists of human MCHR1; shares compounds with GPR7 antagonist; MCHR1-expressing cells, fluorescence antagonist assay; inhibition, % at 4.4 µM; actives 62% (n = 2,400); in the data active = inhibition above about 22%
Numbers stand for hits.

For Cc1ccnc(N2C(=O)c3cccc4c([N+](=O)[O-])ccc(c34)C2=O)c1 the results were NS3 helicase inh inactive, ZTA counter inactive, GPR7 antagonist inactive, EBNA-1 inhibitor inactive and DNA FID counter inactive.
For CN1C(=O)C(O)(CC(=O)/C=C/C=C/c2ccccc2)c2ccccc21 (stereo unspecified) the results were NS3 helicase inh inactive, ZTA counter inactive, GPR7 antagonist 23.3, EBNA-1 inhibitor inactive, DNA FID counter inactive, GPR7 antag conf inactive and MCHR1 antag inactive.
`O=[N+]([O-])c1ccc(N2CCN(Cc3cccc([N+](=O)[O-])c3)CC2)cc1` gave NS3 helicase inh inactive, ZTA counter inactive, GPR7 antagonist 37.4, EBNA-1 inhibitor inactive, DNA FID counter inactive, GPR7 antag conf 55.7 and MCHR1 antag 63.1.
Screening COc1ccccc1CCC(=O)Oc1ccccc1C#N returned NS3 helicase inh inactive, GPR7 antagonist inactive and DNA FID counter inactive.
`COc1ccc(CN(C)C(=O)c2[nH]c(C)c(C(C)=O)c2C)c(OC)c1OC` gave NS3 helicase inh inactive, ZTA counter inactive, GPR7 antagonist 21, EBNA-1 inhibitor inactive, DNA FID counter inactive, GPR7 antag conf inactive and MCHR1 antag inactive.
CCn1c(CNC(=O)C2CCCCC2)cc2cc(C)ccc21 was read as NS3 helicase inh inactive, GPR7 antagonist 28.5, DNA FID counter inactive, GPR7 antag conf inactive and MCHR1 antag inactive.
`CNC[C@H](CC1CCCCC1)NC[C@H](Cc1ccccc1)NCCC12CC3CC(CC(C3)C1)C2` gave NS3 helicase inh inactive, ZTA counter inactive, GPR7 antagonist inactive, EBNA-1 inhibitor inactive and DNA FID counter inactive.
COc1ccc(NS(=O)(=O)c2ccc(OC)c(N(C)S(=O)(=O)c3ccc(Cl)cc3)c2)cc1 was read as NS3 helicase inh inactive, ZTA counter inactive, GPR7 antagonist 27, EBNA-1 inhibitor inactive, DNA FID counter inactive, GPR7 antag conf 29 and MCHR1 antag 52.
For COc1cc(/C=N/NC(=O)CSCc2ccc([N+](=O)[O-])cc2)cc(OC)c1OC the results were NS3 helicase inh inactive, ZTA counter inactive, GPR7 antagonist 22, EBNA-1 inhibitor inactive, DNA FID counter inactive, GPR7 antag conf 26 and MCHR1 antag 23.
CCOC(=O)Nc1ccc2c(c1)N(C(=O)CN1CCN(CCO)CC1)c1ccccc1CC2 was read as NS3 helicase inh inactive, ZTA counter inactive, GPR7 antagonist inactive, EBNA-1 inhibitor inactive and DNA FID counter inactive.
CC(=O)Oc1c(C)cc(Cl)cc1C(=O)Nc1ccc([N+](=O)[O-])cc1Cl was read as NS3 helicase inh inactive, ZTA counter inactive, GPR7 antagonist 24.8, EBNA-1 inhibitor inactive, DNA FID counter inactive, GPR7 antag conf 58.6 and MCHR1 antag 62.2.
For CN(Cc1ccccc1)C1=CC(=[N+]2CCCC2)CC(C)(C)C1 the results were NS3 helicase inh inactive, ZTA counter inactive, GPR7 antagonist 28.7, EBNA-1 inhibitor inactive, DNA FID counter inactive, GPR7 antag conf 48.9 and MCHR1 antag 38.0.
For CC1CCN(C(=O)c2cc(S(=O)(=O)N3CCCCC3)c[nH]2)CC1 the results were NS3 helicase inh inactive, ZTA counter inactive, GPR7 antagonist 26.5, EBNA-1 inhibitor inactive, DNA FID counter inactive, GPR7 antag conf inactive and MCHR1 antag inactive.
`O=C(Cc1ccc([N+](=O)[O-])cc1)Nc1ccc2c(c1)CCC2` gave NS3 helicase inh inactive, ZTA counter inactive, GPR7 antagonist 22, EBNA-1 inhibitor inactive, DNA FID counter inactive, GPR7 antag conf inactive and MCHR1 antag 27.
For O=C(NCc1cccnc1)/C(=C/c1ccc(-c2cccc(Cl)c2)o1)S(=O)(=O)c1ccccc1 the results were NS3 helicase inh inactive, ZTA counter inactive, GPR7 antagonist inactive, EBNA-1 inhibitor inactive and DNA FID counter inactive.
For CCC(=O)N(CCC1(C(C)C)CCOC(C)(C)C1)C(C)c1cccs1 (stereo unspecified) the results were NS3 helicase inh inactive, ZTA counter inactive, GPR7 antagonist 25.0, EBNA-1 inhibitor inactive, DNA FID counter inactive, GPR7 antag conf inactive and MCHR1 antag inactive.
For CS(=O)(=O)c1ccc2nc(NC(=O)Nc3ccccc3F)sc2c1 the results were NS3 helicase inh inactive, ZTA counter inactive, GPR7 antagonist 59.2, EBNA-1 inhibitor inactive, DNA FID counter inactive, GPR7 antag conf 36.1 and MCHR1 antag inactive.
O=C(Oc1ccc(C(=S)N2CCCCC2)cc1)c1ccccc1 was read as NS3 helicase inh inactive, ZTA counter inactive, GPR7 antagonist 25.7, EBNA-1 inhibitor inactive, DNA FID counter inactive, GPR7 antag conf 54.9 and MCHR1 antag 55.5.
For c1ccc(CCn2nnnc2C(c2cccs2)N2CCN(Cc3ccc4c(c3)OCO4)CC2)cc1 (stereo unspecified) the results were NS3 helicase inh inactive, ZTA counter inactive, GPR7 antagonist 22, EBNA-1 inhibitor inactive, DNA FID counter inactive, GPR7 antag conf inactive and MCHR1 antag 34.
For Cc1nnc(N2C(=O)c3cccc4c([N+](=O)[O-])ccc(c34)C2=O)s1 the results were NS3 helicase inh inactive, ZTA counter inactive, GPR7 antagonist 28, EBNA-1 inhibitor inactive, DNA FID counter inactive, GPR7 antag conf 33 and MCHR1 antag 51.
`CS(=O)(=O)C1=NN2C(=N)/C(=C\c3ccc(OC(=O)c4ccco4)cc3)C(=O)N=C2S1` gave NS3 helicase inh inactive, ZTA counter inactive, GPR7 antagonist inactive, EBNA-1 inhibitor inactive and DNA FID counter inactive.
Screening COc1ccc2sc3ccccc3c(=O)c2c1 returned NS3 helicase inh inactive, ZTA counter inactive, GPR7 antagonist inactive, EBNA-1 inhibitor inactive and DNA FID counter inactive.
Screening COc1cccc(CN2CC(C(=O)NC3CCC(O)CC3)CCC2=O)c1 (stereo unspecified) returned NS3 helicase inh inactive, ZTA counter inactive, GPR7 antagonist inactive, EBNA-1 inhibitor inactive and DNA FID counter inactive.
Screening CCOc1ccccc1C(=O)Nc1ccc2c(c1)C(=O)NC2=O returned NS3 helicase inh inactive, ZTA counter inactive, GPR7 antagonist inactive, EBNA-1 inhibitor inactive and DNA FID counter inactive.
`O=C(Cn1nc(-c2ccccc2)ccc1=O)Nc1ccc(-n2cnnn2)cc1` gave NS3 helicase inh inactive, ZTA counter inactive, GPR7 antagonist 27, EBNA-1 inhibitor inactive, DNA FID counter inactive, GPR7 antag conf inactive and MCHR1 antag 41.
For O=[N+]([O-])c1cc(S(=O)(=O)N2CCCCCC2)ccc1Cl the results were NS3 helicase inh inactive, GPR7 antagonist 38.9, DNA FID counter inactive, GPR7 antag conf 62.6 and MCHR1 antag inactive.
For COc1ccc(N2CCN(C(=O)CCc3ccc(S(=O)(=O)NC(C)C)cc3)CC2)cc1 the results were NS3 helicase inh inactive, ZTA counter inactive, GPR7 antagonist inactive, EBNA-1 inhibitor inactive and DNA FID counter inactive.
Screening CC(=O)c1cccc(NC(=O)c2ccc3c(c2)CCCC3)c1 returned NS3 helicase inh inactive, ZTA counter inactive, GPR7 antagonist 43.0, EBNA-1 inhibitor inactive, DNA FID counter inactive, GPR7 antag conf inactive and MCHR1 antag 41.4.
For O=[N+]([O-])c1ccc(CN2CCN(c3ccc([N+](=O)[O-])cc3)CC2)cc1 the results were NS3 helicase inh inactive, ZTA counter inactive, GPR7 antagonist inactive, EBNA-1 inhibitor inactive and DNA FID counter inactive.
